Assay results from ChEMBL document CHEMBL1154468, “Synthesis and evaluation of fluoroquinolone derivatives as substrate-based inhibitors of bacterial efflux pumps” (2008).
In brackets after ≈: the same amount, converted by molar mass. Activity calls are given as the source filed them. No cut-off for these calls is given here.

Legend:
Staphylococcus aureus [1] = experiment: Antibacterial activity against Staphylococcus aureus K1758-P by broth microdilution technique; type: functional
In short: (§1)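 S. aureus K1758-P is the susceptible control for K1758-A, a K1758-background strain carrying a constructed plasmid for mepA overexpression. MIC was determined on both.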

Staphylococcus aureus [2] = experiment: Antibacterial activity against Staphylococcus aureus K1902 by broth microdilution technique; type: functional
Pseudomonas aeruginosa [3] = experiment: Antibacterial activity against Pseudomonas aeruginosa K1536 overexpressing mexCD by broth microdilution technique; type: functional
In short: (§2)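 MIC tested on P. aeruginosa PAO1, the susceptible control, and on its derivatives OCR1 (mexAB overexpresser) and K1536 (mexCD overexpresser).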

Pseudomonas aeruginosa [4] = experiment: Antibacterial activity against Pseudomonas aeruginosa OCR1 overexpressing mexAB by broth microdilution technique; type: functional; in short: as §2
Pseudomonas aeruginosa [5] = experiment: Antibacterial activity against Pseudomonas aeruginosa PAO1 by broth microdilution technique; type: functional; in short: as §2
Staphylococcus aureus [6] = experiment: Antibacterial activity against Staphylococcus aureus K2361 overexpressing norA by broth microdilution technique; type: functional
In short: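 MIC assessed on norA-overexpressing S. aureus K2361, paired with K1902 as its susceptible control.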

Escherichia coli [7] = experiment: Antibacterial activity against Escherichia coli AG100 by broth microdilution technique; type: functional
In short: (§3)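 MIC determined against E. coli AG102, an acrAB overexpresser, alongside its susceptible parental control AG100.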

Escherichia coli [8] = experiment: Antibacterial activity against Escherichia coli AG102 overexpressing acrAB by broth microdilution technique; type: functional; in short: as §3
Staphylococcus aureus [9] = experiment: Antibacterial activity against Staphylococcus aureus K1758-A overexpressing mepA by broth microdilution technique; type: functional; in short: as §1
Staphylococcus aureus [10] = experiment: Antibacterial activity against ciprofloxacin-resistant Staphylococcus aureus at > 100 ug/ml by broth microdilution technique; type: functional, organism-based
Staphylococcus aureus [11] = experiment: Inhibition of MepA efflux pump in Staphylococcus aureus […] assessed as reduction of ethidium bromide efflux for 5 mins
[12] = molecular target: T1, Quinolone resistance protein NorA (Staphylococcus aureus) (UniProt P0A0J7); experiment: Inhibition of NorA efflux pump in Staphylococcus aureus K2361 assessed as reduction of ethidium bromide efflux for 5 mins
T1 sequence (whole entry): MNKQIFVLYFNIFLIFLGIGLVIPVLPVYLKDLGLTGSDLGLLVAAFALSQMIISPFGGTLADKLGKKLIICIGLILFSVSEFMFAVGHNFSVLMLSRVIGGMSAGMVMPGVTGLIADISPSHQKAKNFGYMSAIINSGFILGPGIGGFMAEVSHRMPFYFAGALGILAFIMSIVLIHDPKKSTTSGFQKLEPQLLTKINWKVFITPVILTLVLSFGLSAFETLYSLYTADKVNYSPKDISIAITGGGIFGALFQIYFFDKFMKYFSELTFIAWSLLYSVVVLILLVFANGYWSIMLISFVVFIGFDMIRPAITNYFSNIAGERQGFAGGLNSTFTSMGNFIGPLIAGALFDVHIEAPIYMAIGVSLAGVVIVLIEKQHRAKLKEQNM

[13] = molecular target: T1, Quinolone resistance protein NorA (Staphylococcus aureus); experiment: Inhibition of NorA efflux pump in Staphylococcus aureus K2361 assessed as reduction of ethidium bromide efflux at 0.5 uM […]
[14] = molecular target: T1, Quinolone resistance protein NorA (Staphylococcus aureus); experiment: Inhibition of NorA efflux pump in Staphylococcus aureus K2361 assessed as reduction of ethidium bromide efflux at 2 uM for 5 mins
Staphylococcus aureus [15] = experiment: Inhibition of MepA efflux pump in Staphylococcus aureus K2361 assessed as reduction of ethidium bromide efflux at 0.5 uM […]; settings: in the assay text read “K1758-A” for “K2361”
Staphylococcus aureus [16] = experiment: Inhibition of MepA efflux pump in Staphylococcus aureus K2361 assessed as reduction of ethidium bromide efflux at 10 uM for 5 mins; settings: in the assay text read “K1758-A” for “K2361”
[17] = molecular target: T1, Quinolone resistance protein NorA (Staphylococcus aureus); experiment: Inhibition of NorA efflux pump in Staphylococcus aureus K2361 assessed as reduction of ethidium bromide efflux at 10 uM for 5 mins
Staphylococcus aureus [18] = experiment: Inhibition of MepA efflux pump in Staphylococcus aureus K2361 assessed as reduction of ethidium bromide efflux at 2 uM for 5 mins; settings: in the assay text read “K1758-A” for “K2361”
[19] = molecular target: T1, Quinolone resistance protein NorA (Staphylococcus aureus); settings: 30 uM
Staphylococcus aureus [20] = experiment: Inhibition of MepA efflux pump in Staphylococcus aureus K2361 assessed as reduction of ethidium bromide efflux at 30 uM for 5 mins; settings: in the assay text read “K1758-A” for “K2361”

`NCCC[C@@H](NC(=O)[C@@H](N)Cc1ccccc1)C(=O)N1CCN(c2cc3c(cc2F)c(=O)c(C(=O)O)cn3C2CC2)CC1` showed an MIC (Staphylococcus aureus [1]) of 10 mg/L (≈ 16.9 µM), an MIC (Staphylococcus aureus [2]) of 10 mg/L (≈ 16.9 µM) and an MIC (Pseudomonas aeruginosa [3]) of 50 mg/L (≈ 84.4 µM). For the same compound, the MIC (Pseudomonas aeruginosa [4]) was 50 mg/L (≈ 84.4 µM), the MIC (Pseudomonas aeruginosa [5]) was 50 mg/L (≈ 84.4 µM) and the MIC (Staphylococcus aureus [6]) was greater than 10 mg/L. It also gave an MIC (Escherichia coli [7]) of 10 mg/L (≈ 16.9 µM), an MIC (Escherichia coli [8]) of 10 mg/L (≈ 16.9 µM) and an MIC (Staphylococcus aureus [9]) greater than 10 mg/L.
With `O=C(Nc1ccccc1)Nc1ccc(CN2CCN(c3cc4c(cc3F)c(=O)c(C(=O)O)cn4C3CC3)CC2)cc1` the Activity (Staphylococcus aureus [10]) was “inactive”, the MIC (Staphylococcus aureus [1]) was 0.63 mg/L (≈ 1.13 µM) and the MIC (Staphylococcus aureus [2]) was 0.31 mg/L (≈ 0.558 µM). For the same compound, the MIC (Pseudomonas aeruginosa [3]) was 50 mg/L (≈ 90 µM), the Activity (Staphylococcus aureus [11]) was “inactive” and the MIC (Pseudomonas aeruginosa [4]) was 50 mg/L (≈ 90 µM). It also gave an MIC (Pseudomonas aeruginosa [5]) of 50 mg/L (≈ 90 µM), an MIC (Staphylococcus aureus [6]) of 1.25 mg/L (≈ 2.25 µM) and an MIC (Escherichia coli [7]) of 5 mg/L (≈ 9 µM). For the same compound, the MIC (Escherichia coli [8]) was 10 mg/L (≈ 18 µM), the MIC (Staphylococcus aureus [9]) was 0.63 mg/L (≈ 1.13 µM) and the Activity [12] was “inactive”.
Compound `NCc1ccc(NC(=O)Nc2ccccc2)cc1` has an inhibition [13] of 20%.
`O=C(O)c1cn(C2CC2)c2cc(N3CCNCC3)c(F)cc2c1=O` [CIPROFLOXACIN] gave an MIC (Staphylococcus aureus [1]) of 0.16 mg/L (≈ 0.483 µM), an MIC (Staphylococcus aureus [2]) of 0.16 mg/L (≈ 0.483 µM) and an MIC (Pseudomonas aeruginosa [3]) of 0.78 mg/L (≈ 2.35 µM). It also gave an MIC (Pseudomonas aeruginosa [4]) of 0.78 mg/L (≈ 2.35 µM), an MIC (Pseudomonas aeruginosa [5]) of 0.16 mg/L (≈ 0.483 µM) and an MIC (Staphylococcus aureus [6]) of 2.5 mg/L (≈ 7.54 µM). The MIC (Escherichia coli [7]) was no more than 0.019 mg/L, the MIC (Escherichia coli [8]) was 0.04 mg/L (≈ 0.121 µM) and the MIC (Staphylococcus aureus [9]) was 0.63 mg/L (≈ 1.9 µM).
With `NCCC[C@H](N)C(=O)N[C@@H](Cc1ccccc1)C(=O)N1CCN(c2cc3c(cc2F)c(=O)c(C(=O)O)cn3C2CC2)CC1` the MIC (Staphylococcus aureus [1]) was greater than 10 mg/L, the MIC (Staphylococcus aureus [2]) was greater than 10 mg/L and the MIC (Pseudomonas aeruginosa [3]) was 50 mg/L (≈ 84.4 µM). The MIC (Pseudomonas aeruginosa [4]) was 50 mg/L (≈ 84.4 µM), the MIC (Pseudomonas aeruginosa [5]) was 50 mg/L (≈ 84.4 µM) and the MIC (Escherichia coli [7]) was 10 mg/L (≈ 16.9 µM). It also gave an MIC (Escherichia coli [8]) of 10 mg/L (≈ 16.9 µM).
Work on `O=C(Nc1ccccc1)Nc1ccccc1` yielded an inhibition [13] of 20%.
In the case of `CC1COc2c(N3CCN(C)CC3)c(F)cc3c(=O)c(C(=O)O)cn1c23` (stereo not given) [OFLOXACIN], the MIC (Staphylococcus aureus [1]) is reported as 0.63 mg/L (≈ 1.74 µM), the MIC (Staphylococcus aureus [2]) is reported as 0.63 mg/L (≈ 1.74 µM) and the MIC (Pseudomonas aeruginosa [3]) is reported as 6.25 mg/L (≈ 17.3 µM). The MIC (Pseudomonas aeruginosa [4]) was 6.25 mg/L (≈ 17.3 µM), the MIC (Pseudomonas aeruginosa [5]) was 1.25 mg/L (≈ 3.46 µM) and the MIC (Staphylococcus aureus [6]) was 2.5 mg/L (≈ 6.92 µM). For the same compound, the MIC (Escherichia coli [7]) was 0.08 mg/L (≈ 0.221 µM), the MIC (Escherichia coli [8]) was 0.16 mg/L (≈ 0.443 µM) and the MIC (Staphylococcus aureus [9]) was 1.25 mg/L (≈ 3.46 µM).
With `NCc1ccc(NC(=O)Nc2ccc(Cl)cc2)cc1` the inhibition [13] was 20%.
`CC1COc2c(NCc3ccc(NC(=O)Nc4ccccc4)cc3)c(F)cc3c(=O)c(C(=O)O)cn1c23` (stereo not given) showed an inhibition [14] of 85.6%, an MIC (Staphylococcus aureus [1]) greater than 100 mg/L and an inhibition (Staphylococcus aureus [15]) of 53.4%. It also gave an MIC (Staphylococcus aureus [2]) greater than 100 mg/L, an inhibition (Staphylococcus aureus [16]) of 84.1% and an MIC (Pseudomonas aeruginosa [3]) of 100 mg/L (≈ 199 µM). The inhibition [13] was 73.6%, the MIC (Pseudomonas aeruginosa [4]) was 50 mg/L (≈ 99.5 µM) and the inhibition [17] was 96.4%. For the same compound, the MIC (Pseudomonas aeruginosa [5]) was 50 mg/L (≈ 99.5 µM), the MIC (Staphylococcus aureus [6]) was 100 mg/L (≈ 199 µM) and the MIC (Escherichia coli [7]) was 10 mg/L (≈ 19.9 µM). The MIC (Escherichia coli [8]) was 10 mg/L (≈ 19.9 µM) and the inhibition (Staphylococcus aureus [18]) was 65.9%.
`COC(=O)[C@H]1[C@H]2C[C@@H]3c4[nH]c5cc(OC)ccc5c4CCN3C[C@H]2C[C@@H](OC(=O)c2cc(OC)c(OC)c(OC)c2)[C@@H]1OC` gave an inhibition [19] of 81% and an inhibition (Staphylococcus aureus [20]) of 32%.
